KCNQ1 block: inhibitors of human KCNQ1 channel, primary screen, cell-based, thallium flux, high-throughput | B-score at 10 µM | Potassium voltage-gated channel subfamily KQT member 1 (Homo sapiens), P51787 | CHO-K1 KCNQ1, FluxOR thallium flux fluorescence; hits give high values | AID 2642, 2010 | actives 1.3% (n = 310,000);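 active means compounds whose thallium flux B-score, printed positive for inhibition, exceeds three library SD while starting fluorescence stays within three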;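 further: channel opened by potassium depolarization with thallium stimulus after 20 min compound exposure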
KCNK3 inh: human KCNK3 channel inhibitors, primary screen, CHO cells, FluxOR thallium flux, B-score. B-score at 10 µM. FluxOR fluorescence; hits give low values. actives 0.84% (n = 340,000). Potassium channel subfamily K member 3 (Homo sapiens), O14649;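 active means B-score under library mean minus 4 SD, starting fluorescence ratio at most library mean plus 5 SD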;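 further: more negative B-score means stronger inhibition of thallium flux through KCNK3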
hERG rescue: hERG rescue from dofetilide block, primary screen, cell-based, CHO-hERG, FluxOR thallium flux, dofetilide IC70; dofetilide IC70 present; activation (rescue from dofetilide block), less the hit threshold, % at 10 µM; actives 0.51% (n = 310,000); AID 1511, 2009;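 active means activation above the mean of controls blocked by dofetilide plus 5 SD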;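 further: thallium influx through hERG after potassium depolarization seen as dye fluorescence rise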
Kir21 block: inhibitors of mouse Kir2.1 inward-rectifier potassium channel; Inward rectifier potassium channel 2 (Mus musculus), P35561; HEK293-Kir2.1, FluxOR thallium flux fluorescence; hits give low values; B-score at 10 µM; actives 0.85% (n = 310,000);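 active means fluorescence ratio B-score at or below minus 3 SD of library scores, with starting-brightness B-score within 2 SD, cut at about -4.2 in these data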;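 further: channel flux triggered by added potassium and thallium sulfate stimulus; B-score of peak minus minimum fluorescence over baseline after thallium stimulus; more negative B-score means stronger Kir2.1 block with less thallium influx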
KCNK9 inh: KCNK9 potassium channel inhibitors, primary screen, HEK293 cells, thallium flux. B-score at 10 µM. actives 1.2% (n = 310,000). FluxOR thallium flux fluorescence; hits give low values;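 active means ratio B-score over 3 SD below the library mean, with starting fluorescence within 5 SD of its mean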;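 further: negative B-score means less thallium flux so channel inhibition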
Target sequence (Q9NPC2 whole entry, looked up): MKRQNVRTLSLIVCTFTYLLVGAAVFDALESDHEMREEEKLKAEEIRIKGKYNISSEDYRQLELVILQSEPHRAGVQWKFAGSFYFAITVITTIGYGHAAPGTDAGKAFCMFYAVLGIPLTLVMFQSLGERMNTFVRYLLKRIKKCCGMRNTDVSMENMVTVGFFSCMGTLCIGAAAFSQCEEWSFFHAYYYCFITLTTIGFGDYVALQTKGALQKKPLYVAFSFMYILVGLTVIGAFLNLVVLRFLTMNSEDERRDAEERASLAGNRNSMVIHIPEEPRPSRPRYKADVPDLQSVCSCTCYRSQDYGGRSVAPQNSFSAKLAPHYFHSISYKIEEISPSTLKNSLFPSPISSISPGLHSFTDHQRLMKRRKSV
KCNQ1 pot: potentiators or activators of KCNQ1 channel, primary screen, cell-based, thallium flux, high-throughput | Potassium voltage-gated channel subfamily KQT member 1 (Homo sapiens), P51787 | CHO-K1 KCNQ1, thallium flux FluxOR fluorescence; hits give high values | B-score at 10 µM | actives 0.35% (n = 310,000) | AID 2648, 2010;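 active means fluorescence ratio B-score, a plate-corrected score, at least three library SD, with initial intensity B-score within 5 SD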
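Medium – assay buffer, equal DMSO in all wells · Material – CHO-K1 cell line with stable KCNQ1 potassium channel expression · Signal – kinetic FluxOR thallium fluorescence, 10-s 1-Hz baseline, 110-s post-stimulus read · Compound – single concentration per compound, DMSO matched to controls · Schedule – 37 °C overnight plating, 90-min dark dye load, 20-min compound pretreatment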
KCNK9 block conf: KCNK9 potassium channel inhibitors, confirmation, HEK293 cells, thallium flux, duplicate | actives 43% (n = 4,900) | FluxOR thallium flux fluorescence | shares compounds with KCNK9 inh | inhibition, % at 10 µM;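 active means thallium signal inhibited by more than 5 SD of the compound-free buffer control wells, on both duplicate plates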
Kir2-1 spec: mouse Kir2.1 channel inhibition, confirmation, selectivity assay for KCNK9 modulator project, cell-based, HEK293, thallium flux | shares compounds with KCNK9 inh | Kir2.1 cells, FluxOR thallium flux fluorescence | inhibition, % at 10 µM | actives 4% (n = 4,900) | AID 492993, 2010;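 active means thallium signal drop more than 5 SD beyond the mean of the no-compound control wells, seen in both duplicate plates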;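 further: signal is fluorescence rise after thallium addition divided by baseline fluorescence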
HEK293 Tl ctr: thallium flux in non-induced HEK293 cells, confirmation, counter-screen for KCNK9 inhibitor project, cell-based, second counter screen, non-induced KCNK9-HEK293. shares compounds with KCNK9 inh. FluxOR thallium flux. inhibition, % at 10 µM. actives 40% (n = 4,900);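 active means thallium signal drop beyond 5 SD of the untreated control mean, on both duplicate plates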
Each line names hits and unclear results; the compound was inactive in the other large screens (follow-up assays come after a bar, where shown). This is a sample that favours compounds with a hit; in the whole collection about 3.7% have one here.

Cc1cc(CN2CCCCC2C(=O)Nc2ccc(Oc3cccnc3)cc2)oc1C (stereo unspecified)	none
COc1ccccc1N1C(C)=CC(=C(C#N)c2nc3ccccc3s2)C=C1C	KCNK9 inh -8.4 | KCNK9 block conf 37% | Kir2-1 spec inactive | HEK293 Tl ctr 70%
O=S(=O)(Nc1ccccc1F)c1cccc(NC(=S)NCCN2CCOCC2)c1	none (no result: KCNQ1 block, hERG rescue, Kir21 block, KCNK9 inh, KCNQ1 pot)
CCCCCCn1nc(C(=O)Nc2nc3c(s2)CCCC3)c2ccccc2c1=O	KCNK9 inh -13 | KCNK9 block conf 58.5% | Kir2-1 spec inactive | HEK293 Tl ctr inactive
O=C(Oc1c(-c2ccccc2)c(=O)n2c3c(cccc13)CC2)c1ccccc1	none
CCC(C)NS(=O)(=O)c1cc2c3c(c1)CCN3C(=O)CC2 (stereo unspecified)	none
Cc1ccc(C)c(OCCNc2ccc([N+](=O)[O-])cn2)c1	none
CCOCCCNCC(O)c1ccccc1 (stereo unspecified)	none
CCOC(=O)c1c(NC(=O)C(C)Sc2cn(C)c3ccccc23)sc2c1CCC2 (stereo unspecified)	none | KCNK9 block conf inactive | Kir2-1 spec inactive | HEK293 Tl ctr inactive
COc1ccc(NS(=O)(=O)c2ccc3oc(SCc4ccc(F)cc4)nc3c2)cc1	none | KCNK9 block conf inactive | Kir2-1 spec inactive | HEK293 Tl ctr inactive
OCC[C@@H]1C[C@H](O)[C@@H](O)[C@]2(CCCCO2)O1	none
CCCn1ncc(CN2CCCC(C(=O)c3cccc(OC(C)C)c3)C2)c1C (stereo unspecified)	none
CCn1c(=O)c(C(=O)NNS(=O)(=O)c2ccc(C)cc2)c(O)c2ccccc21	none
CCOc1ccc(NS(=O)(=O)c2ccc(C(=O)N3CCCC(C)C3)cc2)cc1 (stereo unspecified)	none | KCNK9 block conf inactive | Kir2-1 spec inactive | HEK293 Tl ctr inactive
Cc1ccc(C(=O)c2coc3c2C(=O)C(=O)c2ccccc2-3)cc1	KCNK9 inh -9.36 | KCNK9 block conf inactive | Kir2-1 spec inactive | HEK293 Tl ctr inactive
CCCC(=O)Nc1nc(C)c(-c2csc(Nc3cc(OC)ccc3OC)n2)s1	KCNK9 inh -16.5 | KCNK9 block conf inactive | Kir2-1 spec inactive | HEK293 Tl ctr inactive
COC(=O)/C=C/c1cccc([C@H]2[C@@H]3C=CC[C@@H](C)[C@@H]3C(=O)N2Cc2ccccc2)c1	none (no result: KCNQ1 block, hERG rescue, Kir21 block, KCNK9 inh, KCNQ1 pot)
O=C(N1CCOCC1)N1c2ccccc2Sc2ccccc21	none
COc1ccc(C(=O)C2CCCN(C(=O)c3cc(C(C)C)no3)C2)cc1F (stereo unspecified)	none | KCNK9 block conf inactive | Kir2-1 spec inactive | HEK293 Tl ctr inactive
Cc1cc(C)nc(NS(=O)(=O)c2ccc(CC(C)C)cc2)c1	none
CCCCc1c(O)nc(SCC(=O)c2ccccc2)n(-c2ccccc2OC)c1=O	KCNK9 inh -13 | KCNK9 block conf 51% | Kir2-1 spec inactive | HEK293 Tl ctr 25%
O=[N+]([O-])c1ccc(Cl)c(S(=O)(=O)N2CCCCCC2)c1	KCNK9 inh -10.5 | KCNK9 block conf inactive | Kir2-1 spec inactive | HEK293 Tl ctr 24.0%

Compound activity (PubChem)
